Calls of active or inactive are those of the source. No cut-off for these calls is given here.
What was measured:
[1] = biological target: T1, Voltage-gated inwardly rectifying potassium channel KCNH2 (Homo sapiens, UniProt Q12809); experiment: Inhibition of human Erg expressed in HEK293 cells assessed as rubidium efflux after 4 hrs by atomic absorbance spectrometric analysis
[2] = biological target: T2, Melanin-concentrating hormone receptor 1 (Homo sapiens, UniProt Q99705); experiment: Displacement of [125I]-MCH from MCHR1 after 2 hrs by scintillation counting
Outline: (§1)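 Competition binding on MCHR1 membrane preparation with 125I-MCH tracer. Compound diluted in 50 mM Tris pH 7.4, 10 mM MgCl2, 2.5 mM EDTA, 0.2% BSA. Incubation 2 h at 37 °C with shaking. Bound and free ligand separated by vacuum filtration through BSA-pretreated filter plates. Filters washed 4 times in Hepes/NaCl/BSA buffer, then counted by scintillation.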

Mus musculus [3] = experiment: Antiobesity activity in high fat diet-fed C57BL/6 mouse assessed as reduction in body weight at 3 mg/kg, po daily measured up to day 137 relative to control; type: functional, organism-based; parameters: dose 3 mg/kg
[4] = biological target: T1, Voltage-gated inwardly rectifying potassium channel KCNH2; experiment: Binding affinity to human Erg
Mus musculus [5] = experiment: Antiobesity activity in high fat diet-fed C57BL/6 mouse assessed as reduction in body weight at 10 mg/kg, po daily measured up to day 137 relative to control; type: functional, organism-based; parameters: dose 10 mg/kg
Outline: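 Male/female unspecified C57BL/6 mice weaned at 4–5 weeks and kept on high-fat diet for over 24 weeks before dosing. Body weight followed for 137 days against vehicle.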

Mus musculus [6] = experiment: Antiobesity activity in high fat diet-fed C57BL/6 mouse assessed as reduction in food intake at 3 to 10 mg/kg, po daily measured up to day 137 relative to control; type: functional, organism-based
Mus musculus [7] = experiment: Antiobesity activity in high fat diet-fed MCHR1-knockout C57BL/6 mouse assessed as reduction in body weight at 100 mg/kg, po daily measured for 34 weeks relative to control; type: functional, organism-based; parameters: dose 100 mg/kg
Outline: (§2)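 Wild-type and MCHR1-knockout female C57BL/6 mice given compound mixed into a 60% kCal fat high-fat diet. Body weight gain at study end compared with vehicle.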

[8] = biological target: T2, Melanin-concentrating hormone receptor 1; experiment: Binding affinity to human MCHR1; outline: as §1
[9] = biological target: T2, Melanin-concentrating hormone receptor 1; experiment: Antagonist activity at human MCHR1 assessed inhibition of MCH-mediated intracellular Ca2+ calcium mobilization by aequorin assay; type: functional, cell-based
Outline: (§3)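 MCH-evoked intracellular Ca2+ mobilization read by aequorin luminescence in cells. Antagonism measured as blockade of the MCH response.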

[10] = biological target: Melanin-concentrating hormone receptor 1 (Mus musculus, UniProt Q8JZL2); experiment: Antagonist activity at mouse MCHR1 assessed inhibition of MCH-mediated intracellular Ca2+ calcium mobilization; type: functional, cell-based; outline: as §3
[11] = biological target: Melanin-concentrating hormone receptor 1 (Rattus norvegicus, UniProt P97639); experiment: Antagonist activity at rat MCHR1 assessed inhibition of MCH-mediated intracellular Ca2+ calcium mobilization; type: functional, cell-based; outline: as §3
[12] = biological target: Melanin-concentrating hormone receptor 1 (Macaca mulatta, UniProt Q8MJ89); experiment: Antagonist activity at rhesus monkey MCHR1 assessed inhibition of MCH-mediated intracellular Ca2+ calcium mobilization; type: functional, cell-based; outline: as §3
[13] = biological target: Melanin-concentrating hormone receptor 2 (Homo sapiens, UniProt Q969V1); experiment: Antagonist activity at human MCHR2 assessed inhibition of MCH-mediated intracellular Ca2+ calcium mobilization; type: functional, cell-based; outline: as §3
[14] = biological target: 5-hydroxytryptamine receptor 1A (Homo sapiens, UniProt P08908); experiment: Binding affinity to serotonin 5HT1A receptor
[15] = biological target: 5-hydroxytryptamine receptor 2A (Homo sapiens, UniProt P28223); experiment: Binding affinity to serotonin 5HT2A receptor
[16] = biological target: T3, 5-hydroxytryptamine receptor 2C (Homo sapiens, UniProt P28335); experiment: Binding affinity to serotonin 5HT2C receptor
[17] = biological target: T3, 5-hydroxytryptamine receptor 2C; experiment: Antagonist activity at serotonin 5HT2C receptor assessed as blockage of intracellular calcium mobilization; type: functional, cell-based
D(1A) dopamine receptor = D(1A) dopamine receptor (Homo sapiens, UniProt P21728); experiment: Binding affinity to dopamine D1 receptor
D(2) dopamine receptor = D(2) dopamine receptor (Homo sapiens, UniProt P14416); experiment: Binding affinity to dopamine D2 receptor
[18] = biological target: Alpha-2A adrenergic receptor (Homo sapiens, UniProt P08913); experiment: Binding affinity to adrenergic alpha2A receptor
[19] = biological target: Alpha-2C adrenergic receptor (Homo sapiens, UniProt P18825); experiment: Binding affinity to adrenergic alpha2C receptor
Mu-type opioid receptor = Mu-type opioid receptor (Homo sapiens, UniProt P35372); experiment: Binding affinity to opioid mu receptor
[20] = biological target: Muscarinic acetylcholine receptor M2 (Homo sapiens, UniProt P08172); experiment: Binding affinity to muscarinic M2 receptor
[21] = biological target: Muscarinic acetylcholine receptor M3 (Homo sapiens, UniProt P20309); experiment: Binding affinity to muscarinic M3 receptor
[22] = biological target: Sodium-dependent noradrenaline transporter (Homo sapiens, UniProt P23975); experiment: Binding affinity to norepinephrine transporter
[23] = biological target: Sodium-dependent serotonin transporter (Homo sapiens, UniProt P31645); experiment: Binding affinity to serotonin transporter
[24] = Clearance in mouse at 0.5 mg/kg, iv; type: ADME, organism-based; parameters: dose 0.5 mg/kg, route intravenous; conditions: in vivo
Outline: (§4)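 Pharmacokinetics determined after IV dosing at 0.5 mg/kg and oral dosing at 3 mg/kg.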

[25] = Volume of distribution at steady state in mouse at 0.5 mg/kg, iv; type: ADME, organism-based; parameters: dose 0.5 mg/kg, route intravenous; conditions: in vivo, read-out: Vdss; outline: as §4
[26] = Clearance in rat at 0.5 mg/kg, iv; type: ADME, organism-based; parameters: dose 0.5 mg/kg, route intravenous; conditions: in vivo; outline: as §4
[27] = Volume of distribution at steady state in rat at 0.5 mg/kg, iv; type: ADME, organism-based; parameters: dose 0.5 mg/kg, route intravenous; conditions: in vivo, read-out: Vdss; outline: as §4
[28] = Clearance in beagle dog at 0.5 mg/kg, iv; type: ADME, organism-based, Canis lupus familiaris; parameters: dose 0.5 mg/kg, route intravenous; conditions: in vivo; outline: as §4
[29] = Volume of distribution at steady state in beagle dog at 0.5 mg/kg, iv; type: ADME, organism-based, Canis lupus familiaris; parameters: dose 0.5 mg/kg, route intravenous; conditions: in vivo, read-out: Vdss; outline: as §4
[30] = Clearance in cynomolgus monkey at 0.5 mg/kg, iv; type: ADME, organism-based, Macaca fascicularis; parameters: dose 0.5 mg/kg, route intravenous; conditions: in vivo; outline: as §4
[31] = Volume of distribution at steady state in cynomolgus monkey at 0.5 mg/kg, iv; type: ADME, organism-based, Macaca fascicularis; parameters: dose 0.5 mg/kg, route intravenous; conditions: in vivo, read-out: Vdss; outline: as §4
[32] = Mean residence time in mouse at 3 mg/kg, po; type: ADME, organism-based; parameters: dose 3 mg/kg, route oral; conditions: in vivo; outline: as §4
[33] = Mean residence time in rat at 3 mg/kg, po; type: ADME, organism-based; parameters: dose 3 mg/kg, route oral; conditions: in vivo; outline: as §4
[34] = Mean residence time in beagle dog at 3 mg/kg, po; type: ADME, organism-based, Canis lupus familiaris; parameters: dose 3 mg/kg, route oral; conditions: in vivo; outline: as §4
[35] = Mean residence time in cynomolgus monkey at 3 mg/kg, po; type: ADME, organism-based, Macaca fascicularis; parameters: dose 3 mg/kg, route oral; conditions: in vivo; outline: as §4
[36] = Oral bioavailability in mouse at 3 mg/kg; type: ADME, organism-based; conditions: in vivo; outline: as §4
[37] = Oral bioavailability in rat at 3 mg/kg; type: ADME, organism-based; conditions: in vivo; outline: as §4
[38] = Oral bioavailability in beagle dog at 3 mg/kg; type: ADME, organism-based, Canis lupus familiaris; conditions: in vivo; outline: as §4
[39] = Oral bioavailability in cynomolgus monkey at 3 mg/kg; type: ADME, organism-based, Macaca fascicularis; conditions: in vivo; outline: as §4
[40] = Ratio of drug uptake in blood to plasma of rat at 10 mg/kg, po; type: ADME, organism-based; parameters: dose 10 mg/kg, route oral; conditions: blood and plasma
Outline: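 Single 10 mg/kg oral dose. Drug concentration in whole blood was divided by the plasma concentration to give the [blood]/[plasma] ratio. Brain/plasma and CSF/plasma ratios were obtained after the same dose.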

[41] = Ratio of drug uptake in brain to plasma of rat at 10 mg/kg, po; type: ADME, organism-based; parameters: dose 10 mg/kg, route oral; conditions: brain and plasma, read-out: BPR
[42] = Ratio of drug uptake in CSF to plasma of rat at 10 mg/kg, po; type: ADME, organism-based; parameters: dose 10 mg/kg, route oral; conditions: CSF and plasma
Rhesus monkey = experiment: Cardiotoxicity in rhesus monkey assessed as QT prolongation administered as bolus dose; type: toxicity, organism-based, Macaca mulatta; conditions: in vivo
Outline: (§5)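 Anesthetized rhesus monkeys received an IV bolus followed by a 45 min IV infusion. QTc recorded throughout.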

[43] = Plasma concentration in iv dosed rhesus monkey after 45 mins; type: ADME, organism-based, Macaca mulatta; outline: as §5
Cynomolgus monkey = experiment: Cardiotoxicity in cynomolgus monkey assessed as QT prolongation at 30 mg/kg, po; type: toxicity, organism-based, Macaca fascicularis; parameters: dose 30 mg/kg, route oral; conditions: in vivo
Outline: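 Cynomolgus monkeys (n = 3) given a single 30 mg/kg oral dose; QTc monitored.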

Canis familiaris [44] = experiment: Cardiotoxicity in dog assessed as QT prolongation at 300 mg/kg, po; type: toxicity, organism-based, Canis lupus familiaris; parameters: dose 300 mg/kg, route oral; conditions: in vivo
Outline: (§6)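 Dogs dosed orally at 300 mg/kg in a 4 h study. QTc monitored throughout; plasma Cmax determined.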

[45] = Cmax in dog at 300 mg/kg, po; type: ADME, organism-based, Canis lupus familiaris; parameters: dose 300 mg/kg, route oral; conditions: in vivo; outline: as §6
Canis familiaris [46] = experiment: Cardiotoxicity in dog assessed as QT prolongation at 100 mg/kg, po BID for 28 days; type: toxicity, organism-based, Canis lupus familiaris; parameters: dose 100 mg/kg, route oral; conditions: in vivo, 672 h
Mus musculus [47] = experiment: Antiobesity activity in high fat diet-fed C57BL/6 mouse expressing wild type MCHR1 gene assessed as reduction in body weight at 100 mg/kg, po daily measured for 34 weeks relative to control; type: functional; parameters: scale not given: the % may be the effect or the level left; outline: as §2

T2 sequence (Q99705 whole entry): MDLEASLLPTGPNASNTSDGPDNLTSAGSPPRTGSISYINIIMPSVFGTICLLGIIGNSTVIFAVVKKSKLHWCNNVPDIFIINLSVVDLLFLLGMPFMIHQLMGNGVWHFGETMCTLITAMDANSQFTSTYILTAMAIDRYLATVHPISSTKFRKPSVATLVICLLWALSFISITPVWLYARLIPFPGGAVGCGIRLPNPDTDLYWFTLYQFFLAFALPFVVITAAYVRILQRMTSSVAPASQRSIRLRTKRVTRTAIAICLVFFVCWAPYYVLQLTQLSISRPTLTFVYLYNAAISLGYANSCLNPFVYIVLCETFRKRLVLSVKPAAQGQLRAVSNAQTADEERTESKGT
T1 sequence (Q12809 whole entry): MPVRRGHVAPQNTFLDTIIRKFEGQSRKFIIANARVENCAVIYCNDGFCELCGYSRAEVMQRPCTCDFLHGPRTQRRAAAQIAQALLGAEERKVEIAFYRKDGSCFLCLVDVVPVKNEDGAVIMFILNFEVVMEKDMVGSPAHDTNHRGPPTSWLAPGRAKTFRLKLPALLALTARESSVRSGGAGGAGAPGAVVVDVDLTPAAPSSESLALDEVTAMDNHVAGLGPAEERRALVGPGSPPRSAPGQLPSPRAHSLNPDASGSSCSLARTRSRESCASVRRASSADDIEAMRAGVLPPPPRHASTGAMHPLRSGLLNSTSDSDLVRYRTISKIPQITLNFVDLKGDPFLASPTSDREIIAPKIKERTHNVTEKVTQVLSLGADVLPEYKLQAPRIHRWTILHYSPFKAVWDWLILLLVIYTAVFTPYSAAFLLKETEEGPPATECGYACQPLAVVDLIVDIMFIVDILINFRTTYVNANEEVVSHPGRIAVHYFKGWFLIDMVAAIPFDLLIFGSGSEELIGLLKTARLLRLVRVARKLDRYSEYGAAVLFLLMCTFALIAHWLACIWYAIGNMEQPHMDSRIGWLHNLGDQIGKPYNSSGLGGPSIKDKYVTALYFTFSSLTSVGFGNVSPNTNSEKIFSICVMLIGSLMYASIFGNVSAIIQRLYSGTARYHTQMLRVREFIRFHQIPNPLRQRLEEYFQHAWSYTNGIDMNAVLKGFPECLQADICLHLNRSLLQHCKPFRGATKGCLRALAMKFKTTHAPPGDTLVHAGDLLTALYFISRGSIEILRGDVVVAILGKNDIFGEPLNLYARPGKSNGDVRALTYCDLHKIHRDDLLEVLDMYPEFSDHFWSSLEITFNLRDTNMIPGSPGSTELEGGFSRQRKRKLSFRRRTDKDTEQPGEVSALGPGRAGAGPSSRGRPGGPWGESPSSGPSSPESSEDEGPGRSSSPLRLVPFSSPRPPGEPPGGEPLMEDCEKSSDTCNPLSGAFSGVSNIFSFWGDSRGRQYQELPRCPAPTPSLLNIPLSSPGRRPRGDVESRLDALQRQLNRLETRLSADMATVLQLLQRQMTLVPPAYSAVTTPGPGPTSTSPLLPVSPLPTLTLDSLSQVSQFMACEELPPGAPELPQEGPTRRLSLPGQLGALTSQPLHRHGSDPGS
T3 sequence (P28335 whole entry): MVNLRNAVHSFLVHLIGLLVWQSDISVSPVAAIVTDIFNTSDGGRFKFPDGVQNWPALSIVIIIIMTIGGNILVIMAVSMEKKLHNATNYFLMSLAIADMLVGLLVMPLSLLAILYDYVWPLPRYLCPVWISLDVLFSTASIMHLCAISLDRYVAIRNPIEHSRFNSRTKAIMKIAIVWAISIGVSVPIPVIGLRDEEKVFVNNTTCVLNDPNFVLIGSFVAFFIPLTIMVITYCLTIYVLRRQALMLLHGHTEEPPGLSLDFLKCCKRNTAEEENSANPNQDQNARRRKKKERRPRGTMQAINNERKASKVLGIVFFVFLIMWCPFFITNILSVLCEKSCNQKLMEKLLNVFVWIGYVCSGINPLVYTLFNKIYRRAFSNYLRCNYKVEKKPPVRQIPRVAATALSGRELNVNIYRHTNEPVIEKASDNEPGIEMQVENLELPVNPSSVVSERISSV
Melanin-concentrating hormone receptor 1 (Rattus norvegicus, UniProt P97639), sequence (P97639 whole entry): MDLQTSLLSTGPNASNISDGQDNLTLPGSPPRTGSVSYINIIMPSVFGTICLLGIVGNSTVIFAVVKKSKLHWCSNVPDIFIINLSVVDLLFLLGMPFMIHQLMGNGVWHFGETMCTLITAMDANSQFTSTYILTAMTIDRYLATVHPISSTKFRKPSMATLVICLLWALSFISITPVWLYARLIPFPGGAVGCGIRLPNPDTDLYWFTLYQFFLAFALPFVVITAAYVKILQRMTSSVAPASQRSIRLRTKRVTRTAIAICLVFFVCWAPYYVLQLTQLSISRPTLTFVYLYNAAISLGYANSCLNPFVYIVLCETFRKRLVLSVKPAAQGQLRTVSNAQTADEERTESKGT
D(1A) dopamine receptor, sequence (P21728 whole entry): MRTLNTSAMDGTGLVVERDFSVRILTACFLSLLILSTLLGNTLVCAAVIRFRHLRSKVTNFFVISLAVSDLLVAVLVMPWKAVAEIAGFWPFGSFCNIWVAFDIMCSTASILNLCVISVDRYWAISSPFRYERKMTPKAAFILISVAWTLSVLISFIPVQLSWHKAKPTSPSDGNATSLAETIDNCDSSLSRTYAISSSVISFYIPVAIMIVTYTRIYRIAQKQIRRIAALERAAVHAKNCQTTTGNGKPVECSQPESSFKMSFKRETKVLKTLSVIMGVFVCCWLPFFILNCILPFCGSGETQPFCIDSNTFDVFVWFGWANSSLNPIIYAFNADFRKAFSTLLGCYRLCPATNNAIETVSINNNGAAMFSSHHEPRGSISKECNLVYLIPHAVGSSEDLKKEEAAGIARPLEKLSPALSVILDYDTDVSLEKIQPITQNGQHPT
5-hydroxytryptamine receptor 1A, sequence (P08908 whole entry): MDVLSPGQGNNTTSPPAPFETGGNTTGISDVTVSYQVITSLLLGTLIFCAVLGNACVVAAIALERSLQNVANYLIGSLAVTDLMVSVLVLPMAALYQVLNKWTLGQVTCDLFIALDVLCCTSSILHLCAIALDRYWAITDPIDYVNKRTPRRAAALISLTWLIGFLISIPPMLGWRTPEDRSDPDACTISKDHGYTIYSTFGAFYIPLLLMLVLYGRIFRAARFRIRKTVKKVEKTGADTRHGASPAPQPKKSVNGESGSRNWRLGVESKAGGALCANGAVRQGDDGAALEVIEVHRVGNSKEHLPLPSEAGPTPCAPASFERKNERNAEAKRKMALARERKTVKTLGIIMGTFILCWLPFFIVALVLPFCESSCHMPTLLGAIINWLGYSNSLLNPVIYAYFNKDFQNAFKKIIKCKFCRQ
Alpha-2A adrenergic receptor, sequence (P08913 whole entry): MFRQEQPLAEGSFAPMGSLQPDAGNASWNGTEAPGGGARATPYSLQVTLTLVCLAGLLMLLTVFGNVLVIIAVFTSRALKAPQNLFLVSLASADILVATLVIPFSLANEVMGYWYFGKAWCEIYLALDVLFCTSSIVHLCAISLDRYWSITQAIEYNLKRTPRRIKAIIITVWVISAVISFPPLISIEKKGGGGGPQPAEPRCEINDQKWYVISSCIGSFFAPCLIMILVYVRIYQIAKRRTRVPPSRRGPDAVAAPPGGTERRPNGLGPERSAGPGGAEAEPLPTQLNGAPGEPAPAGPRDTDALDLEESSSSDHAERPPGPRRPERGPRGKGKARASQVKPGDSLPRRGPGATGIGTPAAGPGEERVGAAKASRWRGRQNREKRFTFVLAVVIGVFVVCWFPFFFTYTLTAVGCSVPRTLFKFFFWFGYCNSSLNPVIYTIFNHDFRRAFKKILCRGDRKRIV
5-hydroxytryptamine receptor 2A, sequence (P28223 whole entry): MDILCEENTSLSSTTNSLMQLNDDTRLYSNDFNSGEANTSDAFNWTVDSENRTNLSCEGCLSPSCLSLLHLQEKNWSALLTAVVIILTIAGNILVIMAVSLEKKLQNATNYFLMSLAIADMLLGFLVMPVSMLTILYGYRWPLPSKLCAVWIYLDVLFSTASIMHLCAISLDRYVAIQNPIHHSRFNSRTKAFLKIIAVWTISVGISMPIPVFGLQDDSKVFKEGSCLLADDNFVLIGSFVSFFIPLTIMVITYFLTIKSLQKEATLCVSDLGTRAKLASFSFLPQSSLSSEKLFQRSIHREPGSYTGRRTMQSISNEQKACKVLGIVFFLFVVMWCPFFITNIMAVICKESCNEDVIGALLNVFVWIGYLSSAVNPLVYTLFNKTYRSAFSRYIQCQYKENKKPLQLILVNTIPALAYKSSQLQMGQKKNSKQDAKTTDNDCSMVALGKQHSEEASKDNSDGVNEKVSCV
Melanin-concentrating hormone receptor 1 (Mus musculus, UniProt Q8JZL2), sequence (Q8JZL2 whole entry): as the sequence (P97639 whole entry) above, with T5A, L24F, P27A, S29P, G34R, T138A counted along it
Melanin-concentrating hormone receptor 2, sequence (Q969V1 whole entry): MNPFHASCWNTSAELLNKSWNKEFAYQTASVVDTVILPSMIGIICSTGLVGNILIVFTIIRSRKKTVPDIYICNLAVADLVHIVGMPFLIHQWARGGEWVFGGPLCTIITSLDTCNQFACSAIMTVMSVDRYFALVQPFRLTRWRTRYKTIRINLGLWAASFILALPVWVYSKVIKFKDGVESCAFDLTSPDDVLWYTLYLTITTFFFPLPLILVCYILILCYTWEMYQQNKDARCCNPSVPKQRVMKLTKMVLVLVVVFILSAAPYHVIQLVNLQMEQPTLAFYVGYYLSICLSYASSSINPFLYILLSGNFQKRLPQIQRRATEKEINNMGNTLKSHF
D(2) dopamine receptor, sequence (P14416 whole entry): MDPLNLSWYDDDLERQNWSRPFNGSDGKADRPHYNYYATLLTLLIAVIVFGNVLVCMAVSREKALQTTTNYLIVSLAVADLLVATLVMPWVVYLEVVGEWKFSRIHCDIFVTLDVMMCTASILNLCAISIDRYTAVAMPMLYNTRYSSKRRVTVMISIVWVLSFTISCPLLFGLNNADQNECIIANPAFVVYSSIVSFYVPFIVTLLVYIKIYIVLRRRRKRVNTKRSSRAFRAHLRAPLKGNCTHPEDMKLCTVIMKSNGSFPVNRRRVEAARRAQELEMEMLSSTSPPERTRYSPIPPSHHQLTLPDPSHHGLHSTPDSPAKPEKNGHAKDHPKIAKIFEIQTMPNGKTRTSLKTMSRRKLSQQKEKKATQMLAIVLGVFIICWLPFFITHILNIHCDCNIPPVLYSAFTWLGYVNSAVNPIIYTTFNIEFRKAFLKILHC

## C[C@H]1c2c([nH]c3ccc(C(F)(F)F)cc23)C[C@H]2CCN(CCCC3CCOCC3)C[C@@H]21
[1]
  IC50: 30 nM

## C[C@H]1c2c([nH]c3ccc(C(F)(F)F)cc23)C[C@H]2CCN(CCC3(C(=O)O)CCOCC3)C[C@@H]21
[2]
  IC50: 9 nM
[1]
  IC50: > 5000 nM

## CC(C)CC(N(C)C)C1(c2ccc(Cl)cc2)CCC1 (stereo not drawn)
Mus musculus [3]
  Activity: Active

## N=C(c1ccc(C(=O)Nc2ccc(Cl)cc2C(=O)Nc2ccc(Cl)cn2)cc1)N1CCCC(C(=O)O)C1 (stereo not drawn)
[4]
  Ki: > 10 µM

## C[C@H]1c2c([nH]c3ccc(C(F)(F)F)cc23)C[C@H]2CCN(CCC3(C(=O)O)CCCCC3)C[C@@H]21 [listing 1 of 2 here]
Mus musculus [3]
  Activity: Active
Mus musculus [5]
  Activity: Active
Mus musculus [6]
  Activity: Active
Mus musculus [7]
  Activity: inactive

## C[C@H]1c2c([nH]c3ccc(C(F)(F)F)cc23)C[C@H]2CCN(CCC3(C(=O)O)CCCCC3)C[C@@H]21 [listing 2 of 2 here]
[2]
  IC50: 0.6 nM
[1]
  IC50: > 5000 nM
[8]
  Ki: 0.6 nM
[9]
  IC50: 1.2 nM
[10]
  IC50: 0.6 nM
[11]
  IC50: 0.8 nM
[12]
  IC50: 0.8 nM
[13]
  IC50: > 10 µM
[14]
  Ki: > 2000 nM
[15]
  Ki: > 2000 nM
[16]
  Ki: 1120 nM
[17]
  IC50: 1140 nM
D(1A) dopamine receptor
  Ki: > 2000 nM
D(2) dopamine receptor
  Ki: 3.16 µM
[18]
  Ki: > 2000 nM
[19]
  Ki: > 2000 nM
Mu-type opioid receptor
  Ki: > 2000 nM
[20]
  Ki: > 2000 nM
[21]
  Ki: > 2000 nM
[22]
  Ki: > 2000 nM
[23]
  Ki: > 2000 nM
[24]
  clearance: 10.7 mL/min/kg
[25]
  Vd: 3.6 L/kg
[26]
  clearance: 9.17 mL/min/kg
[27]
  Vd: 3.8 L/kg
[28]
  clearance: 8.83 mL/min/kg
[29]
  Vd: 2.2 L/kg
[30]
  clearance: 3.67 mL/min/kg
[31]
  Vd: 2.3 L/kg
[32]
  MRT: 5.8 h
[33]
  MRT: 7.9 h
[34]
  MRT: 4.2 h
[35]
  MRT: 11 h
[36]
  bioavailability: 79%
[37]
  bioavailability: 70%
[38]
  bioavailability: 40%
[39]
  bioavailability: 29%
[40]
  blood plasma ratio: 0.79
[41]
  Kp: 0.4
[42]
  Kp: 0.21
Rhesus monkey
  Activity: Non-toxic
[43]
  concentration at 0.75 h: 6.5 µM
Cynomolgus monkey
  Activity: Non-toxic
Canis familiaris [44]
  Activity: Non-toxic
[45]
  Cmax: 33 µM
Canis familiaris [46]
  Activity: Non-toxic

## C[C@H]1c2c([nH]c3ccc(C(F)(F)F)cc23)C[C@H]2CCN(CCCC3(C(=O)O)CCOCC3)C[C@@H]21
[2]
  IC50: 40 nM
[1]
  IC50: 300 nM

## C[C@H]1c2c([nH]c3ccc(C(F)(F)F)cc23)C[C@H]2CCN(CCC3(C(=O)O)CCCCC3)C[C@@H]21.Cl
Mus musculus [47]
  Activity: 33%

From ChEMBL document CHEMBL2029200, “Discovery of a novel melanin concentrating hormone receptor 1 (MCHR1) antagonist with reduced hERG inhibition” (Bioorg Med Chem Lett, 2012)
